Screening data: PubChem BioAssay, several laboratories
MT stabilizer: microtubule stabilizers in HeLa cells. hit rate 0.83% among 200,000. % tubulin-high responders, % at 10 µM. HeLa tubulin immunostaining HCS, 24 h; share of cells brighter than vehicle mean+2SD. AID 2205;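 active = plate Z-score above 3 for both tubulin-high and condensed-nucleus cell shares, with cell loss under 80%, at 10 µM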;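 also: anti alpha tubulin signal scored within the nucleus-defined area of each cell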
Autophagy mod: alters autophagy in cells | calls only at 10 µM (by protocol) | hit rate 0.98% among 190,000 | MEF GFP-LC3 puncta imaging; test concentration mostly 10 µM;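 active = percentage of spot-positive cells more than 3 SD above its plate mean, without a fluorescence outlier flag or 80% toxicity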
CHOP inh: inhibitors of CHOP induction in ER stress response. CHO-K1 CHOP-promoter luciferase, tunicamycin-induced, 15-18 h. inhibition, % at 10 µM. hit rate 3.8% among 220,000. AID 2732;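 active = compounds that reduced the stress-induced luciferase reporter signal by more than about 70% of percent inhibition, limit read from the data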
L major viab: reduces viability of Leishmania major promastigotes; AID 1063; hit rate 9% among 200,000; resazurin fluorescence viability; inhibition, % at 10 µM; in the data active = inhibition above about 50%;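 also: promastigotes grown with compound for 44 hours at 28 °C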
b-catenin transl: modulators of beta-catenin nuclear translocation | AID 1665 | HeLa beta-catenin nuclear translocation, immunofluorescence imaging | nuclear translocation activity, % at 5 µM | hit rate 0.3% among 190,000;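 active = nuclear translocation activity above 50% at 5 µM, with a well cell count of 50 or more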;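 also: per-cell ratio of nuclear to cytoplasmic median beta-catenin stain intensity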
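Technique: fluorescence imaging of beta-catenin antibody stain plus DAPI / Material: human HeLa cell line / Incubation: compound treatment 24 h, 37°C, 5% CO2 / Read-out basis: % activation of per-cell nuclear versus cytoplasmic median beta-catenin signal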
Dynein cargo inh: blocks dynein driven cargo transport along microtubules; 3617.4 mouse cells, GR-EGFP nuclear translocation imaging; test concentration mostly 20 µM; stimulated with dexamethasone, 1 µM; stronger effect = lower value; z-score, hits read low; hit rate 0.47% among 220,000;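 active = plate z-score of nuclear minus cytoplasmic receptor signal below a set negative limit, without overly bright fluorescence or cell loss, cut at about -3.5 in these data, passing the limit was not always enough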;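 also: z-score of nuclear minus cytoplasmic ring GR-EGFP intensity difference per well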
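Also added: dexamethasone, 1.0 µM final. Medium: tet-free, stripped-serum medium. Detection: fixed, Hoechst-stained cells imaged at 10x for EGFP. Read-out: nuclear-to-cytoplasmic GR-EGFP distribution per well. Times: induction 48 h, compound 1 h, agonist 30 min.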
Each line names hits and unclear results; the compound was inactive in the other large screens. Rows were chosen to be rich in hits. Some 12% of all compounds tested hit in one or more screens of this group.

Fc1ccc(-c2nnc(-n3nnc4ccccc43)c3ccccc23)cc1	none (no result: CHOP inh, b-catenin transl)
COc1ccccc1NS(=O)(=O)c1ccc(N2CCOCC2)c(NC(=O)c2ccco2)c1	L major viab 69.1
c1ccc(-c2ccc(C3=Nn4c(nnc4-c4cc(-c5ccccc5)n[nH]4)SC3)cc2)cc1	none
O=S(=O)(c1ccc(-c2ccon2)s1)N1CCN(c2ccncc2)CC1	none (no result: MT stabilizer, Autophagy mod, L major viab)
COc1ccc(-c2cn[nH]c2-c2ccc(OCc3ccc([N+](=O)[O-])cc3)cc2O)cc1	CHOP inh 91
CC(C)(C)c1cc(C(=O)O)n(Cc2ccc(Cl)cc2Cl)n1	none (no result: MT stabilizer, Autophagy mod, L major viab)
Cc1ccc(C(=O)N/C(=C\c2ccco2)C(=O)NCCCn2ccnc2)cc1C	none (no result: Dynein cargo inh)
O=C(Nc1ccc(Cl)cc1)N(Cc1cccnc1)Cc1ccco1	L major viab 91.6 (no result: b-catenin transl)
CC(=O)c1cccc(NC(=O)c2ccc(N(Cc3ccc(C)cc3)S(C)(=O)=O)cc2)c1	L major viab 53
Nc1n[nH]c(=S)n1/N=C1/C(=O)Nc2ccccc21	none
CC(C)NC(=O)CCCOc1ccc(Cl)cc1Cl	none (no result: b-catenin transl)
CC12CC3CC(C)(C1)CC(NCc1ccncc1)(C3)C2	L major viab 82
O=C(CSc1nnc(-c2ccccc2)c(-c2ccccc2)n1)NCc1ccco1	MT stabilizer 43
O=C1CC(N2CCc3ccccc32)C(=O)N1c1ccc(F)cc1 (stereo unspecified)	none
O=C1CC(SC(=Nc2ccccc2)Nc2ccccc2)C(=O)N1c1ccc(Cl)c(Cl)c1 (stereo unspecified)	CHOP inh 90, L major viab 66
Cc1cc(=O)[nH]c(N/N=C/c2ccccn2)n1	L major viab 99
O=C(CCCN1C(=O)c2ccccc2C1=O)Nc1c(C(=O)C2CC2)oc2ccccc12	none (no result: b-catenin transl)
COC(=O)c1ccc(NC(=O)CN2CCN(c3cccc(Cl)c3)CC2)cc1	none
O=C(COC(=O)c1n[nH]c(=O)c2ccccc12)c1ccc(Cl)cc1	none
COc1ccccc1Oc1ccc2c(c1)C(=O)N(CC1CCCO1)C2=O (stereo unspecified)	none (no result: MT stabilizer, Autophagy mod, L major viab)
O=C(Nc1ccc(N=Nc2ccccc2)cc1)c1ccc(Cl)cc1Cl	CHOP inh 77 (no result: b-catenin transl)
Cc1cccc(N2CCN(C(=O)c3ccccn3)CC2C)c1 (stereo unspecified)	none
Cc1ccc(/C=C/C(=O)c2ccccc(=O)c2O)cc1C	CHOP inh 71, L major viab 97
CC1CCCN(CCCOc2ccc(Br)cc2Cl)C1 (stereo unspecified)	L major viab 89
COc1cc(N2CCCC2)ccc1[N+](=O)[O-]	none (no result: b-catenin transl)
Cc1nc2nc(SCC(=O)c3cccc([N+](=O)[O-])c3)[nH]c2cc1Br	none
COc1ccc(Cn2nnnc2C(c2cc3cc(C)ccc3[nH]c2=O)N2CCOCC2)cc1 (stereo unspecified)	none
CCOC(=O)C1CC(c2ccccc2)=NNC1=O (stereo unspecified)	none
COC(=O)c1cc(OC)c(OC)cc1NCC(=O)Nc1ccc(C)cc1	none
O=C1NC(=NCc2ccccc2)S/C1=C\c1ccccc1	none
COCC(C)n1c(SCc2ccc(OC)c(F)c2)nc2ccccc2c1=O (stereo unspecified)	L major viab 100.3
Cc1ccc(NC(=O)COC(=O)CSC(=S)N2CCOCC2)cc1	none
CCN(CC)S(=O)(=O)c1ccc(Oc2ccc(S(=O)(=O)N(CC)CC)cc2)cc1	CHOP inh 72
COc1cc(/C=N/NC(=O)CN(Cc2ccccc2)S(=O)(=O)c2ccc3c(c2)OCCO3)ccc1O	none
Cc1ccccc1-c1nc(P(=O)(c2ccccc2)c2ccccc2)c(N2CCOCC2)o1	none (no result: MT stabilizer, Autophagy mod, L major viab)
O=C(COc1ccccc1Cl)NCCCN1CCOCC1	L major viab 80
Cc1[nH]n(-c2ccccc2)c(=O)c1N=Nc1ccc2c(c1)OCO2	none
COc1cc(NC(=S)NC(=O)c2ccco2)ccc1NC(=O)C(C)C	L major viab 86
CCCCCCSc1nnc(-c2cnn(-c3ccccc3)c2-n2cccc2)n1C	CHOP inh 84
O=C(O)CSc1ncnc2sc(-c3ccccc3)cc12	none
COc1ccc(NC(=O)CSc2nc(N3CCCCC3)nc(N3CCCCC3)n2)cc1	none (no result: b-catenin transl)
C=CCn1c(=O)c2ccccc2n2c(Sc3nnnn3-c3ccccc3)nnc12	L major viab 56
Cc1[nH]c2ccc(F)cc2c1CCN(Cc1ccncc1)C(=S)Nc1ccc(F)cc1	L major viab 99
CN(C)S(=O)(=O)c1ccc(N2CCCC2)c(C(=O)Nc2nc(-c3ccc(F)cc3)cs2)c1	L major viab 98
CSC1=C(C#N)C(c2ccncc2)C(C(=O)Nc2ccccc2)=C(C)N1 (stereo unspecified)	none
NC(=O)c1ccccc1NC(=S)NC(=O)CCc1ccccc1	MT stabilizer 23 (no result: b-catenin transl)
CCOc1cc(NC(=S)NCC2CCCO2)c(OCC)cc1NC(=O)c1cccc(F)c1 (stereo unspecified)	none
O=[N+]([O-])c1cc(S(=O)(=O)N2CCCC2)ccc1N/N=C/c1cccnc1	L major viab 60.4
CCC(=O)OCC(=O)Nc1ccc([N+](=O)[O-])cc1OC	none
CN1CCN(S(=O)(=O)Cc2ccc(Cl)cc2)CC1	none (no result: MT stabilizer, Autophagy mod, L major viab)
COc1cc(CN(C2CCCCC2)S(=O)(=O)c2ccc(S(=O)(=O)N(C)C3CCCCC3)cc2)cc(OC)c1OC	L major viab 92.9
CCCOc1ccc(C(=O)CCN2CCCCC2)cc1	L major viab 90
Cc1ccc(CSCC(=O)NCc2ccco2)cc1	none
CN(C)C(=O)CSc1cccc2cccnc12	Autophagy mod active, L major viab 100 (no result: b-catenin transl)
Cc1noc(C)c1COc1cccc(C(=O)OCC(=O)N2CC(=O)Nc3ccccc32)c1	MT stabilizer 39, Autophagy mod active (no result: CHOP inh)
CCOC(=O)c1sc(NC(=O)CSC(=S)N2CCN(C)CC2)nc1C	none (no result: MT stabilizer, Autophagy mod, L major viab)
Cc1nn(-c2ccc(F)cc2)c(C)c1CN1CCN(CCC(C)C)C(CCO)C1 (stereo unspecified)	L major viab 54.8
N=c1c2c(-c3ccccc3)c(-c3ccccc3)n(Cc3ccccc3)c2ncn1CCO	Autophagy mod active, L major viab 100
Cc1cccc(NC(=S)N(CCc2nc3cc(C)c(C)cc3[nH]2)Cc2cccnc2)c1	CHOP inh 80
CC1CCCCN1CCNC(=O)Cn1nc(-c2ccccc2)ccc1=O (stereo unspecified)	Autophagy mod active (no result: b-catenin transl)
C/C(CC(=O)Nc1ccc(Cl)c(Cl)c1)=N\NC(=O)C(=O)N1CCCCC1	none
